# Calls of active or inactive are those of the source. No cut-off for these calls is given here.
# Legend:
# MGC-803 = assay: Antiproliferative activity against human MGC-803 cells measured after 48 hrs by MTT assay; format: functional, cell-based; settings: MGC-803, 48 h
# Procedure, shortened: (§1)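 Cells seeded 5 × 10^3 per well, grown overnight at 37 °C, then exposed to compound at final 1–40 μM (1, 2.5, 5, 7.5, 10, 12.5, 15, 20, 30, 40 μM) for the stated period. MTT added, 4 h at 37 °C, formazan dissolved in DMSO, absorbance read. IC50 = concentration killing 50% of cells relative to untreated control; mean ± S.D. of four independent experiments.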
# T-24 [1] = assay: Antiproliferative activity against human T24 cells measured after 48 hrs by MTT assay; format: functional, cell-based; settings: T-24, 48 h; procedure, shortened: as §1
# [2] = Antiproliferative activity against human HCV-29 cells measured after 48 hrs by MTT assay; format: functional, cell-based; settings: HCV-29, 48 h; procedure, shortened: as §1
# T-24 [3] = assay: Antiproliferative activity against human T24 cells measured after 72 hrs by MTT assay; format: functional, cell-based; settings: T-24, 72 h; procedure, shortened: as §1
# T-24 [4] = assay: Induction of apoptosis in human T24 cells assessed as increase in Bax expression at 5 to 7.5 uM measured by Western blot analysis; format: functional, cell-based; settings: dose 5-7.5 µM
# Procedure, shortened: (§2)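 Apoptosis-related proteins measured by Western blot in T24 lysates: 40 μg protein per lane by SDS-PAGE, PVDF transfer, primary and peroxidase-linked secondary antibodies, ECL detection, densitometry of gray values with β-actin as loading control.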
# T-24 [5] = assay: Induction of apoptosis in human T24 cells assessed as increase in caspase-3 expression at 0 to 5 uM measured by Western blot analysis; format: functional, cell-based; settings: dose 0-5 µM; procedure, shortened: as §2
# T-24 [6] = assay: Induction of apoptosis in human T24 cells assessed as increase in cleaved caspase-8 expression at 0 to 5 uM measured by Western blot analysis; format: functional, cell-based; settings: dose 0-5 µM; procedure, shortened: as §2
# T-24 [7] = assay: Induction of necroptosis in human T24 cells assessed as viable cells at 7.5 uM and measured by trypan blue exclusion assay; format: functional; settings: read-out: Activity
# Procedure, shortened: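 T24 cells (2 × 10^5/well) exposed for 16 h with or without Nec-1 (60 μM), then stained with trypan blue. Viable and dead cells counted. Result given as % viable cells relative to untreated control.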
# T-24 [8] = assay: Up-regulation of RIPK3 expression in human T24 cells at 7.5 to 10 uM measured after 16 hrs by Western blot analysis; format: functional, cell-based; settings: dose 7.5-10 µM
# T-24 [9] = assay: Up-regulation of p-RIPK3 expression in human T24 cells at 7.5 to 10 uM measured after 16 hrs by Western blot analysis; format: functional, cell-based; settings: dose 7.5-10 µM
# T-24 [10] = assay: Down-regulation of RIPK2 expression in human T24 cells at 7.5 to 10 uM measured in presence of 60 uM Nec-1 after 16 hrs by Western blot analysis; format: functional, cell-based; settings: dose 7.5-10 µM
# Procedure, shortened: (§3)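 T24 cells co-incubated 16 h with or without Nec-1 (60 μM). Lysates quantified by BCA, 40 μg protein resolved by SDS-PAGE, transferred to PVDF, probed with primary and peroxidase-conjugated secondary antibodies, detected by ECL. Band gray values normalized to β-actin loading control.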
# T-24 [11] = assay: Down-regulation of p-RIPK1 expression in human T24 cells at 7.5 to 10 uM measured in presence of 60 uM Nec-1 after 16 hrs by Western blot analysis; format: functional, cell-based; settings: dose 7.5-10 µM; procedure, shortened: as §3
# T-24 [12] = assay: Up-regulation of RIPK3 expression in human T24 cells at 2.5 to 7.5 uM measured by ELISA assay; format: functional, cell-based; settings: dose 2.5-7.5 µM
# Procedure, shortened: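 T24 cells pretreated, collected, diluted in PBS, counted and stored overnight at −20 °C. After membrane disruption, lysates centrifuged at 5000 × g for 5 min (4 °C). RIPK1, RIPK3 and MLKL levels then measured with ELISA kits.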
# T-24 [13] = assay: Up-regulation of caspase-8 mRNA expression in human T24 cells at 2.5 to 7.5 uM measured after 10 hrs by RT-PCR analysis; format: functional, cell-based; settings: dose 2.5-7.5 µM
# T-24 [14] = assay: Up-regulation of MLKL mRNA expression in human T24 cells at 7.5 to 12.5 uM measured by RT-PCR analysis; format: functional, cell-based; settings: dose 7.5-12.5 µM
# Procedure, shortened: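 Total T24 RNA extracted with TRIzol. RT-PCR normalized to GAPDH, relative expression by 2−ΔΔCt versus control. Incubation 16 h for RIPK1/RIPK3/MLKL. At least three independent experiments, each in triplicate.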
# T-24 [15] = assay: Down-regulation of VEGFR-2 mRNA expression in human T24 cells at 5 to 10 uM measured by RT-PCR analysis; format: functional, cell-based; settings: dose 5-10 µM
# T-24 [16] = assay: Induction of intracellular reactive oxygen species production in human T24 cells assessed as ROS level at 5 uM measured after 16 hrs by flow cytometry analysis; format: functional, cell-based
# Procedure, shortened: (§4)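 After 16 h treatment, floating and adherent T24 cells pooled and loaded with DCFH-DA (final 10 μM) for 30 min at 37 °C in the dark, washed, resuspended in PBS and analyzed by flow cytometry; fluorescence also quantified by luminescence spectrometry. ROS expressed relative to control; mean ± S.D. of three independent experiments.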
# T-24 [17] = assay: Induction of intracellular reactive oxygen species production in human T24 cells assessed as ROS level at 7.5 uM measured after 16 hrs by flow cytometry analysis; format: functional, cell-based; procedure, shortened: as §4
# T-24 [18] = assay: Induction of intracellular reactive oxygen species production in human T24 cells assessed as ROS level at 10 uM measured after 16 hrs by flow cytometry analysis; format: functional, cell-based; procedure, shortened: as §4
# T-24 [19] = assay: Induction of intracellular reactive oxygen species production in human T24 cells at 5 to 10 uM measured in presence of 60 uM Nec-1 after 16 hrs by flow cytometry analysis; format: functional, cell-based; settings: dose 5-10 µM
# Procedure, shortened: (§5)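 After 5-23 treatment (16 h), floating and adherent T24 cells pooled and loaded with DCFH-DA (final 10 μM) for 30 min at 37 °C in the dark. Cells washed, resuspended in PBS and read by flow cytometry; quantified by luminescence spectrometry as % of control. Runs with zVAD (30 μM) or Nec-1 (60 μM). Three parallel samples.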
# T-24 [20] = assay: Induction of intracellular reactive oxygen species production in human T24 cells at 5 to 10 uM measured in presence of 30 uM z-VAD after 16 hrs by flow cytometry analysis; format: functional, cell-based; settings: dose 5-10 µM; procedure, shortened: as §5
# [21] = Cmax in Sprague-Dawley rat at 12 mg/kg, IG measured HPLC analysis; format: ADME, organism-based; parameters: dose 12 mg/kg, route ig; settings: in vivo, po
# [22] = Tmax in Sprague-Dawley rat at 6 mg/kg, IG measured HPLC analysis; format: ADME, organism-based; settings: in vivo, po
# Procedure, shortened: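 Fasted (12 h) male-unspecified Sprague-Dawley rats (250 ± 20 g), n = 6 per group. Single intragastric dose of suspension (2 mg mL−1 in Tween 80/0.9% NaCl 1.5:5 v/v). Orbital blood drawn at 0.5–48 h and plasma assayed by reversed-phase C18 HPLC-UV. One-compartment fit, weight 1.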
# [23] = AUC (0 to 48 hrs) in Sprague-Dawley rat at 12 mg/kg, IG measured HPLC analysis; format: ADME, organism-based; parameters: time < 48 hr, dose 12 mg/kg, route ig; settings: in vivo, po
# [24] = AUMC in Sprague-Dawley rat at 12 mg/kg, IG measured HPLC analysis; format: ADME, organism-based; settings: in vivo, po
# [25] = Absorption rate constant in Sprague-Dawley rat at 12 mg/kg, IG measured HPLC analysis; format: ADME, organism-based; settings: in vivo, po
# [26] = Clearance in Sprague-Dawley rat at 6 mg/kg, IG measured HPLC analysis; format: ADME, organism-based; settings: in vivo, po
# [27] = Half-life in Sprague-Dawley rat at 12 mg/kg, IG measured HPLC analysis; format: ADME, organism-based; settings: in vivo, po
structure (smiles),measurement,setting,value
O=C(Nc1ccc(C(F)(F)F)cc1)Nc1cccc(CNc2nccnc2Cl)c1,IC50,MGC-803,6.91 µM
same,IC50,T-24 [1],4.58 µM
same,IC50,[2],30 µM
same,IC50,T-24 [3],3.55 µM
same,Activity,T-24 [4],Active
same,Activity,T-24 [5],Active
same,Activity,T-24 [6],Active
same,viability at 7.5 µM,T-24 [7],51%
same,Activity,T-24 [8],Active
same,Activity,T-24 [9],Active
same,Activity,T-24 [10],Active
same,Activity,T-24 [11],Active
same,Activity,T-24 [12],Active
same,Activity,T-24 [13],Active
same,Activity,T-24 [14],Active
same,Activity,T-24 [15],Active
same,Activity,T-24 [16],Active
same,Activity,T-24 [17],Active
same,Activity,T-24 [18],Active
same,Activity,T-24 [19],Active
same,Activity,T-24 [20],Active
same,Cmax,[21],3.36 µg/mL
same,Tmax,[22],12 h
same,AUC(0-t) at 48 h,[23],75.8 µg·h/mL
same,AUMC,[24],1494860 hr2.ng/ml
same,Ka,[25],0.107 h⁻¹
same,CL/F,[26],0.811 mL/min
same,half-life,[27],7.17 h

# Source: ChEMBL document CHEMBL5104108, “Concise synthesis and biological activity evaluation of novel pyrazinyl-aryl urea derivatives against several cancer cell lines, which can especially induce T24 apoptotic and necroptotic cell death” (RSC Med Chem, 2022)
